Data from ChEMBL document CHEMBL2429843 (J Med Chem, 2013).

Tests used:
[1] = Inhibition of Haemophilus influenzae TrmD using S-[methyl-3H] adenosyl-L-methionine as substrate assessed as leucine-tRNA methylation after 1 hr by scintillation proximity assay
Outline: (§1)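 Radiometric SPA: TrmD in 50 mM HEPES pH 7.5 with 5 mM MgCl2 (E. coli and K. pneumoniae 10 nM, S. aureus 10 nM, P. aeruginosa 5 nM, H. influenzae 4 nM in enzyme reagent), mixed 1:1 with a reagent of 0.05 μM [3H]SAM, 2 μM unlabelled SAM and 2 μM synthetic E. coli leucine-tRNA. Compounds are 2-fold serial DMSO dilutions. Incubation is 1 h at room temperature.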

[2] = Inhibition of Staphylococcus aureus TrmD using S-[methyl-3H] adenosyl-L-methionine as substrate assessed as leucine-tRNA methylation after 1 hr by scintillation proximity assay; outline: as §1
[3] = Inhibition of Escherichia coli TrmD using S-[methyl-3H] adenosyl-L-methionine as substrate assessed as leucine-tRNA methylation after 1 hr by scintillation proximity assay; outline: as §1
[4] = Aqueous solubility of the compound; format: physicochemical; conditions: buffer
[5] = Selectivity ratio for Escherichia coli TrmD over human SET7/9
[6] = molecular target: Protein arginine N-methyltransferase 1 (Homo sapiens) (UniProt Q99873); experiment: Inhibition of human PRMT1 at 20 uM relative to control
Chain of Protein arginine N-methyltransferase 1 (Homo sapiens) (Q99873 whole entry, looked up): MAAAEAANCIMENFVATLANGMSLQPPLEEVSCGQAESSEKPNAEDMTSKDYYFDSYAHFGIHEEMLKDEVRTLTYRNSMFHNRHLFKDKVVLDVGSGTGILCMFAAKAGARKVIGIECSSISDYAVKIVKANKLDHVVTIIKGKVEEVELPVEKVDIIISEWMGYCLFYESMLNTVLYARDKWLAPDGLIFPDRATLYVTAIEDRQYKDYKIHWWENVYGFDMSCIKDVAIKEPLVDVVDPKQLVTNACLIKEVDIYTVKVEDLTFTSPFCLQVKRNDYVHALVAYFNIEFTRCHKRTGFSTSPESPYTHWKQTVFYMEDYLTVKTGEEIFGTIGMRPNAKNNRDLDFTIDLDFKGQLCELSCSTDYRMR

[7] = Selectivity ratio for Escherichia coli TrmD over human PRMT1
[8] = molecular target: T1, Histone-lysine N-methyltransferase SETD7 (Homo sapiens) (UniProt Q8WTS6); experiment: Inhibition of human SET7/9 at 20 uM relative to control
T1 sequence (whole entry): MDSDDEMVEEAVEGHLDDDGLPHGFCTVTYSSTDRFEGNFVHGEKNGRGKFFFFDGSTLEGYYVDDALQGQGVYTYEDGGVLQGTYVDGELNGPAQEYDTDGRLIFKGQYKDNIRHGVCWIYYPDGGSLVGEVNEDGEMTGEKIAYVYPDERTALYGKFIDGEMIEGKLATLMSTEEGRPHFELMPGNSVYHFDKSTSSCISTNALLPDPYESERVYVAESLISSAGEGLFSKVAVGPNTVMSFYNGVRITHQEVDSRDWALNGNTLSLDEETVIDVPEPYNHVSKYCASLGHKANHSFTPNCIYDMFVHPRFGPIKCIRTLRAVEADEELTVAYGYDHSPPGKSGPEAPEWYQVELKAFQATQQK

[9] = Selectivity ratio of IC50 for Escherichia coli TrmD to IC50 for Pseudomonas aeruginosa TrmD
[10] = Inhibition of Pseudomonas aeruginosa TrmD using S-[methyl-3H] adenosyl-L-methionine as substrate assessed as leucine-tRNA methylation after 1 hr by scintillation proximity assay; outline: as §1
[11] = Inhibition of Acinetobacter baumannii TrmD using S-[methyl-3H] adenosyl-L-methionine as substrate assessed as leucine-tRNA methylation after 1 hr by scintillation proximity assay
[12] = Selectivity ratio of IC50 for Staphylococcus aureus TrmD to IC50 for Escherichia coli TrmD
Klebsiella pneumoniae = experiment: Inhibition of Klebsiella pneumoniae TrmD using S-[methyl-3H] adenosyl-L-methionine as substrate assessed as leucine-tRNA methylation after 1 hr by scintillation proximity assay; outline: as §1

Row | Structure (SMILES) | IC50 [1] | IC50 [2] | IC50 [3] | other results
1 | O=C(NCc1ccncc1)c1csc2nc[nH]c(=O)c12 | 8.2 µM | 72 µM | 19 µM | 
2 | O=c1[nH]cnc2sccc12 | 144 µM | 1340 µM | 120 µM | 
3 | O=C(NCc1ccc(-c2ccccc2)cc1)c1csc2nc[nH]c(=O)c12 | 64 µM | 105 µM | 33 µM | 
4 | O=C(NCc1ccccn1)c1csc2nc[nH]c(=O)c12 | 8 µM | > 200 µM | 139 µM | 
5 | O=C(NCc1ccc(CO)cc1)c1csc2nc[nH]c(=O)c12 | 10 µM | 38 µM | 5.9 µM | 
6 | O=C(NCc1cccnc1)c1csc2nc[nH]c(=O)c12 | 3.6 µM | 73 µM | 11 µM | 
7 | C[C@H](NC(=O)c1csc2nc[nH]c(=O)c12)c1ccccc1 | > 200 µM | > 200 µM | > 200 µM | 
8 | Cc1[nH]c2c(=O)n(C3CCNCC3)ccc2c1Cl |  |  |  | solubility [4]: > 500 µM
9 | COCCNCc1ccc(CNC(=O)c2csc3nc[nH]c(=O)c23)cc1 | 1.7 µM | 12 µM | 1.3 µM | 
10 | NC(=O)c1ccc(CNC(=O)c2csc3nc[nH]c(=O)c23)cc1 | 7.1 µM | 25 µM | 4.7 µM | 
11 | c1ccc2[nH]c(-c3cnco3)cc2c1 |  |  |  | solubility [4]: > 500 µM
12 | COc1ccc(-c2n[nH]c(N)n2)cc1 |  |  |  | solubility [4]: > 500 µM
13 | NCC1CCC(CNC(=O)c2csc3nc[nH]c(=O)c23)CC1 (configuration not stated) | 1.8 µM | 12 µM | 4.9 µM | 
14 | O=C1CN(Cc2ccc(CNC(=O)c3csc4nc[nH]c(=O)c34)cc2)CCN1 | 9.3 µM | 22 µM | 2.8 µM | 
15 | CC(=O)N1CCC(c2csc3nc[nH]c(=O)c23)C1 (configuration not stated) | > 200 µM | > 200 µM | > 200 µM | 
16 | Cc1ccc(-c2csc3ncnc(O)c23)cc1 | 1.7 µM | 62 µM | 6.9 µM | 
17 | O=C(NCc1ccccc1)c1csc2nc[nH]c(=O)c12 | 2.6 µM | 64 µM | 6.5 µM | 
18 | CN(Cc1ccccc1)C(=O)c1csc2nc[nH]c(=O)c12 | > 200 µM | > 200 µM | > 200 µM | 
19 | O=c1[nH]cnc2[nH]nc(-c3ccccc3)c12 | 30 µM | 1.4 µM | > 200 µM | 
20 | O=C(NCc1ccc(CN2CCNCC2)cc1)c1csc2nc[nH]c(=O)c12 | 1.6 µM | 7.6 µM | 0.89 µM | Selectivity ratio [5]: 50; inhibition [6]: < 10%; Selectivity ratio [7]: 50; inhibition [8]: < 10%
21 | O=c1[nH]cnc2scc(C3CCCC3)c12 | 16 µM | 21 µM | 52 µM | 
22 | O=c1[nH]cnc2[nH]cc(-c3ccccc3)c12 | 17 µM | 2.3 µM | 98 µM | 
23 | Oc1ncnc2scc(-c3ccccc3)c12 | 4.7 µM | 11 µM | 17 µM | 
24 | O=c1[nH]cnc2ccc(-c3ccccc3)cc12 | 11 µM | > 200 µM |  | 
25 | Cc1cccc2nc[nH]c(=O)c12 |  |  |  | solubility [4]: > 500 µM
26 | C[C@@H](NC(=O)c1csc2nc[nH]c(=O)c12)c1ccccc1 | 49 µM | > 200 µM | 123 µM | 
27 | O=c1[nH]cnc2scc(C3CCNC3)c12 (configuration not stated) | > 200 µM | > 200 µM | > 200 µM | 

More lines, in order of falling IC50 [1], values ahead:

Row | IC50 [1] | IC50 [2] | IC50 [3] | Structure (SMILES) | other results
28 | 1.6 µM | 14 µM | 0.47 µM | O=C(NCc1ccc(CN2CCN(CCO)CC2)cc1)c1csc2nc[nH]c(=O)c12 | 
29 | 1.3 µM | 7.3 µM | 0.44 µM | O=C(NCc1ccc(CN2CCC(O)CC2)cc1)c1csc2nc[nH]c(=O)c12 | Selectivity ratio [5]: 50; inhibition [6]: < 10%; Selectivity ratio [7]: 50; inhibition [8]: < 10%
30 | 1.2 µM | 1.8 µM | 0.89 µM | O=C(NCc1ccc(CNCCO)cc1)c1csc2nc[nH]c(=O)c12 | 
31 | 1.2 µM | 27 µM | 1.8 µM | CN(C)Cc1ccc(CNC(=O)c2csc3nc[nH]c(=O)c23)cc1 | 
32 | 1.1 µM | 4.7 µM | 0.67 µM | O=C(NCc1ccc(CN2CCCC2)cc1)c1csc2nc[nH]c(=O)c12 | 
33 | 1.1 µM | 6.7 µM | 4.8 µM | O=c1[nH]cnc2onc(-c3ccccc3)c12 | solubility [4]: > 500 µM
34 | 1.1 µM | 5.5 µM | 0.9 µM | N=C(N)c1ccc(CNC(=O)c2csc3nc[nH]c(=O)c23)cc1 | 
35 | 1 µM | 6.6 µM | 1 µM | CCCNCc1ccc(CNC(=O)c2csc3nc[nH]c(=O)c23)cc1 | 
36 | 0.67 µM | 34 µM | 2.1 µM | Cn1cc(-c2csc3nc[nH]c(=O)c23)cn1 | 
37 | 0.66 µM | 5.2 µM | 0.33 µM | NC1CCCN(Cc2ccc(CNC(=O)c3csc4nc[nH]c(=O)c34)cc2)C1 (configuration not stated) | Selectivity ratio [5]: 50; inhibition [6]: < 10%; Selectivity ratio [7]: 50; inhibition [8]: < 10%
38 | 0.6 µM | 6.3 µM | 0.4 µM | O=C(NCc1ccc(CN2CC[C@H](O)C2)cc1)c1csc2nc[nH]c(=O)c12 | Ratio IC50 [9]: 10; IC50 [10]: 0.12 µM; IC50 [11]: 0.63 µM; Ratio IC50 [12]: 5; IC50 (Klebsiella pneumoniae): 0.63 µM
39 | 0.49 µM | 2.9 µM | 0.19 µM | N=C(NCc1ccc(CNC(=O)c2csc3nc[nH]c(=O)c23)cc1)NC1CC1 | Selectivity ratio [5]: 50; inhibition [6]: < 10%; Selectivity ratio [7]: 50; inhibition [8]: < 10%
40 | 0.44 µM | 2.7 µM | 0.4 µM | NCCN1CCN(Cc2ccc(CNC(=O)c3csc4nc[nH]c(=O)c34)cc2)CC1 | Selectivity ratio [5]: 50; inhibition [6]: < 10%; Selectivity ratio [7]: 50; inhibition [8]: < 10%
41 | 0.42 µM | 2.7 µM | 0.29 µM | O=C(NCc1ccc(CN2CC[C@@H](O)C2)cc1)c1csc2nc[nH]c(=O)c12 | Ratio IC50 [9]: 10; IC50 [10]: 0.063 µM; IC50 [11]: 0.24 µM; Ratio IC50 [12]: 5; IC50 (Klebsiella pneumoniae): 0.51 µM
42 | 0.33 µM | 1.8 µM | 0.33 µM | NC1CN(Cc2ccc(CNC(=O)c3csc4nc[nH]c(=O)c34)cc2)C1 | Ratio IC50 [9]: 10; IC50 [10]: 0.25 µM; IC50 [11]: 1.3 µM; Ratio IC50 [12]: 5; IC50 (Klebsiella pneumoniae): 1.3 µM
43 | 0.33 µM | 7.4 µM | 0.44 µM | NCCNCc1ccc(CNC(=O)c2csc3nc[nH]c(=O)c23)cc1 | Selectivity ratio [5]: 50; Ratio IC50 [9]: 10; inhibition [6]: < 10%; IC50 [10]: 0.044 µM; Selectivity ratio [7]: 50; IC50 [11]: 0.74 µM; Ratio IC50 [12]: 5; inhibition [8]: < 10%; IC50 (Klebsiella pneumoniae): 0.61 µM
44 | 0.33 µM | 1.2 µM | 0.18 µM | NC1CCN(Cc2ccc(CNC(=O)c3csc4nc[nH]c(=O)c34)cc2)CC1 | Selectivity ratio [5]: 50; Ratio IC50 [9]: 10; inhibition [6]: < 10%; IC50 [10]: < 0.039 µM; Selectivity ratio [7]: 50; IC50 [11]: 0.58 µM; Ratio IC50 [12]: 5; inhibition [8]: < 10%; IC50 (Klebsiella pneumoniae): 0.35 µM
